Assay outcomes deposited in PubChem by several laboratories.
The list is not random: actives were taken first. Their share in the collection is about 9%.
D1 allo mod – allosterically modulates the human D1 dopamine receptor | P21728 | HEK293 D1, CRE-luciferase, dopamine EC30 potentiation; actives deviate in either direction | B-score at 10 µM | 5.9% of 58,000 active;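 active = luminescence count or its row- and column-corrected plate score outside the 99.7% band of the plate's sample wells, on either side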
Target sequence (P21728 whole entry, looked up): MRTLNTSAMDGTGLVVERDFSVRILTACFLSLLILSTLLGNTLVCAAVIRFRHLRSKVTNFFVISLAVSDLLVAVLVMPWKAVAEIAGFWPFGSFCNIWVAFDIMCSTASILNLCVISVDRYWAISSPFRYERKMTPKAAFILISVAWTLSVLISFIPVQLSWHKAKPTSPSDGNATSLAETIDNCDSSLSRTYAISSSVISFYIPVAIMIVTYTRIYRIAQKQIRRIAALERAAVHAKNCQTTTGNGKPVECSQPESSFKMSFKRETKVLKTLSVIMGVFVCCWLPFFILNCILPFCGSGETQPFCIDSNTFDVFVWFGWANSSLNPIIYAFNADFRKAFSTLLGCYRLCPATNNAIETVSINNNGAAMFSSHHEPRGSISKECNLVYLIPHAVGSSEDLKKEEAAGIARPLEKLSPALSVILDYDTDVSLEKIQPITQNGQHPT
AP complement – orthogonal test for alternative complement pathway inhibitors; 0.08% of 62,000 active; Human serum alternative complement pathway, LPS-coated ELISA, C3 deposition; tested in compound mixtures; inhibition, % at 5 µM;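 active = inhibition above 30% in each of the two pooled mixtures holding the compound, so the lower value exceeds 30%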
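Assay system: human serum alternative complement pathway, C3 deposition on LPS-coated wells; Dosing: 5 µM per compound in ten-compound mixtures; Detection: Anti-C3 ELISA, OD 450 nm; Buffer or medium: Mg2+-EGTA GVB++ buffer containing human serum at 1:15 dilution; Timing: 1 h at 37 °C; Replication: two different pools per compound.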
M1 agonist – M1 muscarinic receptor agonism; CHO-M1 cells, Fluo-4 calcium fluorescence, agonist mode; hits give high values; B-score at 10 µM; 3% of 64,000 active; AID 626;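 active = fluorescence rise, raw or as B-score row- and column-corrected plate score, outside the 99.7% band of its plate's samples, either direction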
M1 antag – antagonists of rat M1 muscarinic receptor | B-score at 10 µM | 3.4% of 64,000 active | AID 628 | CHO-M1 cells, Fluo-4 calcium, ACh EC80 antagonist mode; hits give low values;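 active = calcium fluorescence response, raw or row-and-column corrected B-score, differing from the plate sample mean either way at a set confidence level, mostly lower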
mHtt clearance – mutant huntingtin protein clearance | HeLa Exon1htt(103Q)mCFP, aggregate imaging; zero = plate's median compound well | inhibition, % at 1.5 µM | 0.42% of 47,000 active;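 active = inhibition of aggregate fluorescence above about 70%, also judged a hit by eye on the cell image, limit read from the data, passing the limit was not always enough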;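 also: cells exposed to compound for three days before fixation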
D1 mod confirm – D1 receptor (human) allosteric modulation, confirmed; HEK293 D1 CRE-luciferase, dopamine EC30 potentiation; hits give high values; 88% of 2,200 active; shares compounds with D1 allo mod; luminescence at 10 µM;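 active = luminescence in either of two replicates above the same-plate mean plus 3 SD of the low-dose dopamine control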
D1 ag no DA – secondary test of D1 modulators: activity without dopamine. shares compounds with D1 allo mod. HEK293 D1 CRE-luciferase, luminescence, no dopamine; hits give high values. luminescence at 10 µM. 0.8% of 1,900 active. AID 646; in the data active = luminescence above about 3900
Isoprot counter – isoproterenol response counter-screen activity for D1 modulators; shares compounds with D1 allo mod; HEK293 D1 CRE-luciferase, isoproterenol EC30 counter-screen; calls only at 10 µM; 63% of 2,200 active; AID 647;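 active = luminescence in either replicate above plate mean of wells with a partly effective reference agonist dose plus 3 SD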;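 also: isoproterenol raises cAMP through native beta-adrenoceptor Gs so signal bypasses D1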
Numbers stand for hits; i = inactive; nt = not tested or not shown; + = active, no number.

SMILES	D1 allo mod	AP complement	M1 agonist	M1 antag	mHtt clearance	D1 mod confirm	D1 ag no DA	Isoprot counter
CSc1nnc(-c2ccc(F)cc2)o1	i	i	i	i	i	nt	nt	nt
Cc1ccccc1NC(=O)CN(C)S(=O)(=O)c1cccc2cccnc12	nt	i	i	i	i	nt	nt	nt
OCC(CO)(CO)n1cnnn1	3.5	i	i	i	nt	i	i	i
Cc1ccc(-c2nc3ncccn3c2NC(=O)C2CC2)cc1	2.8	i	i	i	nt	8360	i	i
COc1ccc(COC(=O)NNC(=O)c2ccccc2Cl)cc1	nt	nt	nt	nt	i	nt	nt	nt
O=C(COc1ccccc1)Nc1ccccc1N1CCCCC1	3.4	i	i	i	nt	i	nt	i
COc1cc(OC)cc(C(=O)N2CCN(C(=O)c3ccc(OC)c(OC)c3)CC2)c1	14	i	i	i	i	19992	i	+
Cc1ccccc1OC1C(=O)N(Cc2ccc3c(c2)OCO3)C1c1sccc1C (centres undefined)	nt	nt	nt	nt	i	nt	nt	nt
COc1ccc(CCn2nnnc2C(C(C)C)N2CCN(c3ncccn3)CC2)cc1OC (centres undefined)	nt	i	i	i	nt	nt	nt	nt
O=c1[nH]c(=O)n(Cc2ccco2)c2c1C(C(F)(F)F)(C(F)(F)F)N=C(Cc1ccccc1)N2	nt	nt	nt	nt	i	nt	nt	nt
O=C(O)c1cnn(-c2ccccc2)c1-c1ccccc1	nt	nt	nt	nt	i	nt	nt	nt
CCC(Sc1nc2n[nH]c(C)c2c(=N)n1-c1cc(Cl)ccc1C)C(=O)N1CCOCC1 (centres undefined)	6.4	i	i	i	nt	12280	i	+
COC(=O)c1cccc(Nc2nc3ccccc3nc2C)c1	5.2	i	i	i	nt	9552	i	+
O=S(=O)(NCCN1CCCC1)c1cccc2cccnc12	i	i	i	i	nt	nt	nt	nt
CCCc1nc(N)c(C#N)c(-c2ccco2)c1CC	6.7	i	i	i	i	9040	i	+
CCOc1c(S(=O)(=O)N2CCCC2)ccc(Cl)c1Cl	12	i	i	i	nt	11948	i	+
CCNc1nc(NCC)n2c(SCc3nc4ccccc4c(=O)[nH]3)nnc2n1	27	i	i	i	i	21452	i	+
COCCCNc1nc(-c2ccncc2)nc2ccccc12	5.7	nt	i	i	i	6996	nt	+
O=C1C(Cl)=C(NCC2CCCO2)C(=O)N1Cc1ccccc1 (centres undefined)	4.8	i	i	i	i	9896	i	i
CCOC(=O)c1ccc(CSc2nnc(N)s2)cc1	3.7	i	i	i	nt	10844	nt	+
O=c1cc(CN2CCC3(CC2)OCCO3)c2c(ccc3ccccc32)o1	5.4	i	i	i	nt	13160	i	+
CCN(CC)C(=O)C1CCCN(c2ncnc3c2cnn3-c2cccc(C)c2)C1 (centres undefined)	i	i	i	i	nt	nt	nt	nt
N#Cc1c(N)nc(SCc2ccccc2)c(C#N)c1-c1ccco1	4.2	nt	i	i	i	9744	i	+
CSc1ccc(N2C(=O)NC3(CCCCC3)C2=O)cc1	i	i	i	i	i	nt	nt	nt
NC(=O)CSc1nnc(CCc2nc3ccccc3[nH]2)n1-c1ccccc1	nt	nt	nt	nt	i	nt	nt	nt
SMILES	D1 allo mod	AP complement	M1 agonist	M1 antag	mHtt clearance	D1 mod confirm	D1 ag no DA	Isoprot counter
COc1ccc(C(=O)OCCNC(=O)c2c(Cl)nc3ccccn23)cc1	5.1	i	i	i	nt	13996	i	+
Cn1c(SCC(=O)Nc2ccccc2F)nnc1-c1ccc(S(=O)(=O)N2CCOCC2)cc1	i	i	i	i	nt	nt	nt	nt
Cc1ccc2nc(NCCO)nc(-c3ccccc3)c2c1	14	i	i	i	nt	19388	nt	+
CCOC(=O)c1c(-c2ccsc2)csc1N	7.5	i	i	i	nt	8708	i	i
CCOC(=O)C1C2C=CC3(CN(c4ccccc4CC)C(=O)C13)O2 (centres undefined)	i	nt	i	i	i	nt	nt	nt
O=C(O)CCCC(=O)Nc1ccc(Br)cc1C(=O)O	i	i	i	i	nt	nt	nt	nt
Cc1c(-c2ccc(F)cc2)nc(N)c(C#N)c1-c1ccco1	5.8	i	i	i	i	8280	nt	i
CCCCNC(=O)c1cn(C)c2ccc(S(=O)(=O)N3CCOCC3)cc2c1=O	i	i	i	i	nt	nt	nt	nt
CCOC(=O)c1ccc(Oc2nc(NC)nc(OC)n2)cc1	3.8	i	i	2.7	nt	9704	i	+
